TRPC4 agonist – opens the mouse TRPC4 cation channel | HEK293 TRPC4beta/mu-opioid, Fluo4 calcium fluorescence; stronger effect = higher value | B-score at 10 µM | 310,000 compounds, 0.49% hits | AID 2237;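 active means B-score above 5 SD of library B-scores, and initial fluorescence ratio not above library mean plus 5 SD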;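 further: positive B-score marks a calcium rise read as TRPC4 activation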
Target sequence (Q9QUQ5 whole entry, looked up): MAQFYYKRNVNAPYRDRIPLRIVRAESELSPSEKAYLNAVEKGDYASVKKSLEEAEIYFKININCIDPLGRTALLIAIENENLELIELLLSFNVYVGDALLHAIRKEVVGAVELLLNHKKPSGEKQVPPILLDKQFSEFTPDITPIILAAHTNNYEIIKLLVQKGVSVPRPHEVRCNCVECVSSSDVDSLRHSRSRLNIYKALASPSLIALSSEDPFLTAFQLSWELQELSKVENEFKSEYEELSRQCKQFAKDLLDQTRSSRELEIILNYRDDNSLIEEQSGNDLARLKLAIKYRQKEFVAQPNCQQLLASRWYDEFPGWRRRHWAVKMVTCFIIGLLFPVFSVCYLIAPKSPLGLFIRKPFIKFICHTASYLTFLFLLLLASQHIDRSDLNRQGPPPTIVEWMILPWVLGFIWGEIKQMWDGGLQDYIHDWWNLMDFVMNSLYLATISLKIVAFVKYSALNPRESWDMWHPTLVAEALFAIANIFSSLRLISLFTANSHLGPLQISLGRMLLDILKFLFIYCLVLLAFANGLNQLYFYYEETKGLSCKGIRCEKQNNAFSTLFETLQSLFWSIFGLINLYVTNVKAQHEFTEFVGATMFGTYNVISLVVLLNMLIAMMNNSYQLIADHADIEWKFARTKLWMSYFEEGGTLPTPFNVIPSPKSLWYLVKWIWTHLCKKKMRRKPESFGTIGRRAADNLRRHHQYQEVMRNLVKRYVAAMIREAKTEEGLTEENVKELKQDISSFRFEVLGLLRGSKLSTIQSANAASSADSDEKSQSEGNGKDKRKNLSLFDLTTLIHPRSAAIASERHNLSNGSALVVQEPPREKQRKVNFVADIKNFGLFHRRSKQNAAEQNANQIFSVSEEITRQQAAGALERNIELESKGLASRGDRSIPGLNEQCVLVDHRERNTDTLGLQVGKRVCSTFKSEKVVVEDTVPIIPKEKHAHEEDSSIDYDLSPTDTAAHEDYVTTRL
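Material: HEK293 stable line with TRPC4beta plus mu-opioid receptor; technique: Fluo4 calcium-sensitive dye fluorescence, kinetic, 1 Hz baseline; timing: Fluo4 dye loading 45 min at room temperature, 110 s recording; controls: assay buffer as low control, maximal DAMGO as high control; read-out: integrated baseline-normalised fluorescence ratio, converted to per-well B score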
TRPC6 inhibitor – blocks the mouse TRPC6 cation channel; HEK293-TRPC6, membrane potential dye, ACh-evoked depolarization; stronger effect = lower value; 310,000 compounds, 1.1% hits; Q61143; B-score at 10 µM;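 active means B-score under library mean minus 3 SD, initial fluorescence not abnormally high, positive integrated signal ratio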;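 further: B-score derived from integrated fluorescence ratio over the kinetic read; more negative B-score means stronger inhibition of depolarization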
TRPC4 inh – blocks the mouse TRPC4 cation channel | Q9QUQ5 | HEK293 TRPC4beta/mu-opioid, DAMGO-evoked Fluo4 calcium flux; stronger effect = lower value | B-score at 10 µM | 300,000 compounds, 0.39% hits | AID 2247;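 active means B-score over 3 SD under the library average, no early fluorescence shift, positive overall ratio signal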
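Material: HEK293 cells with stable TRPC4beta plus mu-opioid receptor expression; probe or stimulus: DAMGO in two steps, submaximal then maximal; technique: Fluo4 calcium fluorescence by kinetic imaging, 5 s 1 Hz baseline; measure: integrated fluorescence ratio relative to baseline, converted to per-well B score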
TRPC6 activator – activates the mouse TRPC6 cation channel. 310,000 compounds, 0.13% hits. B-score at 10 µM. AID 2550. HEK293-TRPC6 membrane potential dye fluorescence; stronger effect = higher value;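 active means B-score of the integrated fluorescence ratio above library mean plus 3 SD, and starting fluorescence ratio within library mean plus 5 SD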;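 further: higher score means more depolarization so channel activation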
TRPC4 PAM – TRPC4 (mouse) allosteric potentiation; 310,000 compounds, 0.42% hits; B-score at 10 µM; HEK293 TRPC4beta/mu-opioid, DAMGO EC20, Fluo-4 Ca2+ flux; stronger effect = higher value;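 active means B-score of calcium response area above 5 SD of library B-scores, with initial fluorescence ratio within 5 SD of library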;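 further: B-score of integrated fluorescence ratio over time as area under calcium response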
TRPC4 spec 2 – mouse TRPC4 off-target activity of TRPC6 inhibitors, second screen; HEK293 TRPC4/MOR, membrane potential dye fluorescence; channel activated by saturating DAMGO dose; shares compounds with TRPC6 inhibitor; inhibition, % at 10 µM; 920 compounds, 42% hits;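 active means compounds whose fluorescence signal differed from control wells by over 3 SD, either direction, in both duplicate plates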
TRPC4 spec – tests whether TRPC6 inhibitors also affect mouse TRPC4; AID 2777; HEK293 TRPC4/mu-opioid, membrane potential fluorescence; shares compounds with TRPC6 inhibitor; activity change, negative = inhibition, % at 10 µM; 920 compounds, 61% hits;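 active means rise or fall in signal beyond 3 SD of buffer-only wells in both replicate plates, either sign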;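 further: integrated kinetic ratio of fluorescence range over baseline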
HEK293 MPD ctr 2-1 – second counter-screen for TRPC6 inhibitors: parental HEK293 cells; shares compounds with TRPC6 inhibitor; parental HEK293 membrane potential dye fluorescence; maximal acetylcholine challenge after compound addition; signal change vs control, % at 10 µM; 920 compounds, 31% hits;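 active means membrane potential signal moving either way by over 3 SD of the maximum-effect control, in both duplicate plates, meaning non-specific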
HEK293 MPD ctr-1 – counter-screen for TRPC6 inhibitors: effect in parental HEK293 cells | 920 compounds, 60% hits | shares compounds with TRPC6 inhibitor | parental HEK293 membrane potential dye fluorescence | membrane potential signal change, % at 10 µM;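 active means membrane potential signal shifting up or down by more than 3 SD of buffer-only wells, on both duplicate plates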
HEK293 MPD ctr-2 – parental HEK293 nonspecific activity of TRPC6 modulators. AID 488924. membrane potential dye fluorescence. membrane potential signal change, % at 10 µM. 2,400 compounds, 51% hits. shares compounds with TRPC6 inhibitor;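 active means membrane potential signal moves up or down beyond 5 SD from buffer-only wells, on both duplicate plates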
HEK293 MPD ctr 2-2 – second check of TRPC6 modulator effects in parental HEK293 cells. membrane potential dye fluorescence; after compound, maximal acetylcholine stimulation. shares compounds with TRPC6 inhibitor. inhibition, % at 10 µM. 2,400 compounds, 14% hits;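 active means membrane potential signal drops by more than 5 SD from the mean control signal, in both duplicate plates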;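 further: plate controls were acetylcholine ECmax control wells for no effect and buffer only wells for full effect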
TRPC4 ctr mod – mouse TRPC4 off-target activity of TRPC6 modulators | shares compounds with TRPC6 inhibitor | HEK293 TRPC4/mu-opioid, membrane potential fluorescence | percent change from control (negative = decrease, positive = increase), % at 10 µM | 2,400 compounds, 69% hits | AID 488927;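 active means membrane potential signal moved up or down beyond 5 SD of buffer control wells, in both duplicate plates, actives on both sides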;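 further: plate controls were assay buffer wells for no effect and DAMGO maximal-effect wells for full effect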
TRPC4 ctr inh 2 – second selectivity test of TRPC6 modulators against mouse TRPC4 | HEK293 TRPC4/mu-opioid, membrane potential dye fluorescence; stimulated with maximal-effect DAMGO | inhibition, % at 10 µM | shares compounds with TRPC6 inhibitor | AID 488928 | 2,400 compounds, 55% hits;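 active means drop in membrane potential signal beyond 5 SD of the control wells in both duplicate plates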;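 further: TRPC4 counter screen for TRPC6 hits run under conditions tuned for TRPC6 not TRPC4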
TRPC6 block conf – mouse TRPC6 inhibitor confirmation; shares compounds with TRPC6 inhibitor; HEK293-TRPC6, membrane potential dye, ACh-evoked depolarization; inhibition, % at 10 µM; 3,300 compounds, 43% hits;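 active means fluorescence ratio falls more than 5 SD below the full-stimulation control mean, in both duplicate runs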;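 further: integrated fluorescence ratio of peak minus minimum over baseline after agonist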
TRPC6 act confirm – confirmation of mouse TRPC6 activators. activation, % at 10 µM. AID 488961. 2,800 compounds, 11% hits. HEK293-TRPC6 membrane potential dye fluorescence, FDSS. shares compounds with TRPC6 inhibitor;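 active means ratio signal rise beyond 5 SD above unstimulated control wells' mean, seen in both duplicate runs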;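 further: plate controls were buffer EC0 wells for no effect and acetylcholine ECmax response for full effect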
Numbers without * were called inactive; i = inactive; · = no result shown; + = active, no number. Sampled rows, rich in hits. Any-hit rate of the full collection: about 2.3%.

SMILES	TRPC4 agonist	TRPC6 inhibitor	TRPC4 inh	TRPC6 activator	TRPC4 PAM	HEK293 MPD ctr-2	HEK293 MPD ctr 2-2	TRPC4 ctr mod	TRPC4 ctr inh 2	TRPC6 block conf	TRPC6 act confirm	others
Cc1ccc(Cc2c(C)nc3nc(SCC(=O)N4CCC5(CC4)OCCO5)nn3c2C)cc1	i	-11*	i	13*	i	184%*	i	32%*	38%*	46%*	152%*
C/C(=N/OC(=O)N(C)C)c1ncc(C(F)(F)F)cc1N1CCOCC1	i	i	i	i	i	·	·	·	·	·	·
CCCCOc1ccc(CCN)cc1Cl	i	-6.4*	i	i	14*	82%*	i	i	52%*	60%*	·
O=C(c1ccc2c(c1)OCO2)C1CCCN(CC2CCCCC2)C1 (centres undefined)	i	i	i	i	i	·	·	·	·	·	·
CCC[N+]12CCC(CC1)C(=C(c1ccccc1)c1ccccc1)C2	i	-5.8*	i	i	i	i	i	14%*	i	64%*	·
O=c1oc2ccccc2c(O)c1C(c1ccc([N+](=O)[O-])cc1)c1c(O)c2ccccc2oc1=O	i	-7.3*	i	i	i	·	·	·	·	i	i	TRPC4 spec 2=i;TRPC4 spec=i;HEK293 MPD ctr 2-1=i;HEK293 MPD ctr-1=-272%*
COc1cccc(CNCCc2ccccc2)c1OC	i	i	i	i	i	·	·	·	·	·	·
Nc1c2c(nc3sc4c(c13)CCCC4)CCCC2	i	-5.9*	i	i	i	i	i	-8.0%*	62%*	i	i
CC[N+](CC)(CC)CCCOC(=O)C(O)(c1ccccc1)C1CCCCC1 (centres undefined)	i	-12*	i	i	i	·	·	·	·	97%*	i	TRPC4 spec 2=i;TRPC4 spec=i;HEK293 MPD ctr 2-1=-40%*;HEK293 MPD ctr-1=i
Clc1ccc2c(c1)C(c1ccccc1Cl)=NCc1nnc(N3CCN(CCSc4ccccc4)CC3)n1-2	i	i	i	i	i	·	·	·	·	·	·
C=C1C2C[C@H](O)C(C)(C)[C@@]2(O)[C@H](O)C[C@]23C[C@@](C)(O)[C@H](CC[C@H]12)[C@H]3OC(C)=O (some centres undefined)	i	i	i	i	i	·	·	·	·	·	·
O=S(=O)(NC1CN2CCC1CC2)c1ccc(Cl)cc1 (centres undefined)	i	i	i	i	i	·	·	·	·	·	·
Cc1ccccc1-[n+]1c(-c2ccccc2)cc(-c2ccccc2)cc1-c1ccccc1	i	-10*	i	i	i	·	·	·	·	100%*	i	TRPC4 spec 2=60%*;TRPC4 spec=20%*;HEK293 MPD ctr 2-1=i;HEK293 MPD ctr-1=7.1%*
CCN(CC)c1ccc(/C=C/[N+](=O)[O-])cc1	105*	i	i	56*	i	+	+	386%*	32%*	·	434%*
C[N+](C)(N)CCOC(=O)C(O)(c1ccccc1)C1CCCCC1 (centres undefined)	i	-9.6*	i	i	i	·	·	·	·	89%*	i	TRPC4 spec 2=i;TRPC4 spec=i;HEK293 MPD ctr 2-1=-39%*;HEK293 MPD ctr-1=i
CCCC/C(=N/O)c1c(C)[nH]c2ccccc12	i	-9.5*	i	i	i	·	·	·	·	i	i	TRPC4 spec 2=i;TRPC4 spec=-13%*;HEK293 MPD ctr 2-1=i;HEK293 MPD ctr-1=-142%*
C=CCN(c1ccc(C(=O)N(CC)CC)cc1)S(C)(=O)=O	i	-5.6*	i	i	i	i	i	i	i	i	i
CCCCCSc1cc(OC)c(CCNC)cc1OC	i	-6*	i	i	i	i	i	12%*	28%*	i	i
N#CC(C#N)=C(N)c1cccnc1	i	i	i	i	i	·	·	·	·	·	·
COc1ccccc1CCNC1CCC(C(C)(C)C)CC1 (centres undefined)	i	-14*	i	18*	i	673%*	105%*	156%*	82%*	98%*	178%*

Screening results as filed in PubChem.
